# Bioassay records from PubChem.
# The list is not random: actives were taken first. Their share in the collection is about 4%.
# FN deposition inh: fibronectin deposition inhibition; 350,000 tested, 0.086% active; inhibition, % at 12.6 µM; AH1F fibroblasts, Alexa488-fibronectin deposition fluorescence, overnight;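 active = mean inhibition across replicates of 30% or more, regardless of how many single replicates reach that level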;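 also: positive control wells lacked labelled fibronectin entirely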
#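 material = AH1F fibroblast monolayer depositing Alexa488-labelled fibronectin into matrix | amount = 10000 AH1F cells/well | buffer or medium = DMEM plus 2% serum, read in PBS | incubation = 1 h cell adhesion before compound, then overnight fibronectin incubation | detection = fluorescence at 485 nm excitation, 525 nm emission | evaluation = percent inhibition as loss of matrix-bound fibronectin fluorescence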
# FGF22 binding: binders of recombinant human FGF22 by thermal shift; Q9HCT0; SYPRO orange fluorescence; percent of sucrose octasulfate shift, DMSO zero; activity (Tm shift, normalised), % at 9.99 µM; 340,000 tested, 1.5% active;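 active = mean Tm shift, scaled 0 neutral to 100 positive control, at about 1.3% or above, every replicate too, limit read from the data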
# E-selectin induc: induces E-selectin expression in human endothelial cells; P16581; activation, % at 7.58 µM; 260,000 tested, 0.37% active; HUVEC E-selectin immunofluorescence imaging; normalized: neutral wells 0, TNF-alpha wells 100;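 active = mean E-selectin-positive cell signal at least 10% of the positive control, reached in at least 60% of replicates, without over 20% cell loss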
# Target sequence (P16581 whole entry, looked up): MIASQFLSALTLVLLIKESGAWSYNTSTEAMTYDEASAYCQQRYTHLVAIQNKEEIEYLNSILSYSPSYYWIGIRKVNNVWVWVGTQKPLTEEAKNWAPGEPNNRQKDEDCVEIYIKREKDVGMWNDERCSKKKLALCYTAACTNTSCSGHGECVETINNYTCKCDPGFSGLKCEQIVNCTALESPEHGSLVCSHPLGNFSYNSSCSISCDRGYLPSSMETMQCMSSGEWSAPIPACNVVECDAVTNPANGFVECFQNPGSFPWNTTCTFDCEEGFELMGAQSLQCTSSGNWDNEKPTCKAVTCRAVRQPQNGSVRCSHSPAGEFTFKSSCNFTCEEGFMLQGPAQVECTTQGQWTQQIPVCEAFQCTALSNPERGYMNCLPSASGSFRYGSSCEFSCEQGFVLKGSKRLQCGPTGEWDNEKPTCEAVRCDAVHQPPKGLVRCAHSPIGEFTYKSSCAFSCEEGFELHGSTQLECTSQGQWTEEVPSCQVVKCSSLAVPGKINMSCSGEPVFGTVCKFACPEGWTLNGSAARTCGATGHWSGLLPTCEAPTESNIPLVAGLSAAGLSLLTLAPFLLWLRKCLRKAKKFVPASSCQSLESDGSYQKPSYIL
#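 Test system: HUVEC | Signal: Immunofluorescence imaging | Read-out: Percent E-selectin-positive cells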
# C2C12 statin: suppressors of simvastatin-induced myotoxicity in C2C12 myotubes. rescue of ATP level, % at 7.49 µM. 330,000 tested, 0.78% active. ATP luminescence, 48 h; scaled: DMSO 0, geranylgeraniol control 100. AID 602340;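 active = mean ATP rescue above about 67%, or every replicate alone reaching that limit, limit read from the data, passing the limit was not always enough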;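 also: myotubes were challenged with 10 µM simvastatin during compound exposure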
# Ecoli rRNA inh: inhibits bacterial ribosomal RNA function over humanized ribosomes | E. coli WT GFP vs humanized-ribosome RFP mutants, fluorescence, 24 h; stronger effect = lower value; DMSO median 0, no signal -100 | GFP signal change (wild-type ribosome), % (concentration not given with the values) | 350,000 tested, 1.6% active | AID 720706;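 active = significant combined selectivity score with lowered wild-type GFP, culture density cut under 30%, mutant RFP and density less affected; inactive = any of these conditions unmet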
# SIRT5 block: inhibitors of human sirtuin-5 desuccinylase | Q9NXA8 | AID 652115 | 330,000 tested, 1.1% active | Purified SirT5, succinyl-peptide AMC, trypsin-coupled fluorescence | inhibition, % at 15 µM; in the data active = inhibition above about 15%
# * = called active by the depositor; x = not tested or not shown; ! = not confirmed by another sample.
SMILES,FN deposition inh,FGF22 binding,E-selectin induc,C2C12 statin,Ecoli rRNA inh,SIRT5 block
O=C(C[C@@H]1CC[C@@H]2[C@H](COC[C@H](O)CN2C(=O)c2ccccc2F)O1)N1CCN(c2ccccc2)CC1,-7,0,0,6,-1,1
CCC(=O)Nc1ccc2c(c1)C(=O)N(C)C[C@H](OC)[C@@H](C)CN(CC1CC1)[C@@H](C)CO2,-4,0,0,4,2,-4
Cn1c(Cn2c(=O)sc3ccccc32)nnc1SCC(=O)NCc1ccc2c(c1)OCO2,-24,0,0,-1,-5,x
COc1cccc(-c2cnc3c(c2)C(=O)N([C@@H](C)CO)C[C@H](C)[C@@H](CN(C)Cc2ccncc2)O3)c1,-3,0,-2,16,-4,-2
COc1cc(CC(NC(C)=O)C(=O)NC2CCN(C(=O)Nc3ccccc3C)CC2)cc(OC)c1 (configuration not stated),-8,0,x,1,4,17*
CC(=O)N(C)C[C@@H]1Oc2ncc(C#CCC3CCCC3)cc2C(=O)N([C@H](C)CO)C[C@H]1C,-9,0,0,-8,-2,1
NC(=O)c1snnc1-c1ccccc1,3,0,0,1,-1,-2
CO[C@@H]1CN(C)C(=O)c2cc(NC(=O)C3CCOCC3)ccc2OC[C@@H](C)N(C(C)=O)C[C@@H]1C,-7,0,0,4,0,-6
Cc1cc(N2CCCCC2)ccc1[N+](=O)[O-],2,0,x,x,-43*,-2
Nc1ccc(Cl)cc1C(=O)c1ccc[nH]1,-7,44*,1,7,-12,x
O=C1C=C(N2CCOCC2)CC(c2ccccc2)C1 (configuration not stated),x,x,x,2,x,x
C[C@H]1CN([C@@H](C)CO)C(=O)c2cc(-c3ccccc3)cnc2O[C@H]1CN(C)Cc1cccnc1,-36,0,0,-27,5,1
CC(OC(=O)CC1CCCCC1)C(=O)Nc1ccc(F)cc1 (configuration not stated),0,-1,x,15,-6,21*
CC(C)CNC(=O)CSc1nnc2ccccn12,-4,43*,0,x,x,-1
O=C(NCc1ccccc1)[C@@H]1CCCN1C(=O)[C@@H](NS(=O)(=O)c1ccc(F)cc1F)c1ccccc1,4,0,0,x,-4,0
COC(=O)c1ccc(C)c(NC(=O)CSc2sc3c(O)cc(=O)[nH]c3c2C#N)c1,-1,x,x,29,-5,19*
Cn1c(=O)n(CC(=O)NC2CCCCC2)c(=O)c2ccccc21,x,x,x,72*,x,x
CNC(=O)COC(=O)c1cc(-c2ccccc2)nn1-c1ccccc1,3,0,0,4,-27*,-3
COc1cc(NC(=O)[C@@H]2CCCN2S(=O)(=O)c2cccc3cccnc23)cc(OC)c1OC,0,0,20,87*,0,x
CCOC(=O)C1(CCOc2ccccc2)CCN(Cc2ccc(OCCO)cc2)CC1,-18,0,x,-4,-1,22*
CC(=O)c1ccc(-c2c(C)cc3oc(=O)cc(-c4ccccc4)c3c2C)cc1,x,0,x,0,-22*,-1
C[C@H]1CCCCO[C@H](CN(C)Cc2ccc(C(=O)O)cc2)[C@@H](C)CN([C@@H](C)CO)C(=O)c2cc(NC(=O)Nc3ccc(F)cc3)ccc2O1,x,x,0,x,-2,-3
CCCNC(=O)N(C)C[C@H]1Oc2cc(C#C[C@@H](C)O)ccc2S(=O)(=O)N([C@H](C)CO)C[C@@H]1C,-12,0,1,-4,8,1
C[C@@H]1CCCCO[C@@H](CN(C)S(=O)(=O)c2ccc(Cl)cc2)[C@H](C)CN([C@@H](C)CO)C(=O)c2cc(NS(=O)(=O)c3ccccc3)ccc2O1,-11,0,0,x,-2,21*
COCCn1c(C)cc(C(=O)CSc2nc3ccccc3s2)c1C,-1,x,x,-34,x,x
SMILES,FN deposition inh,FGF22 binding,E-selectin induc,C2C12 statin,Ecoli rRNA inh,SIRT5 block
C[C@H](CO)N1C[C@H](C)[C@H](CN(C)Cc2ccc(Oc3ccccc3)cc2)Oc2c(NC(=O)Nc3cccc4ccccc34)cccc2C1=O,x,-1,-3,-7,0,9
COc1ccc(C(=O)NNC(=O)C(Cc2ccc(O)cc2)NC(=O)c2ccccc2NC(=O)c2ccc(OC)cc2)cc1 (configuration not stated),-1,x,x,x,x,x
C[C@@H]1CN([C@H](C)CO)C(=O)c2cc(NC(=O)Nc3ccccc3)ccc2O[C@H]1CN(C)C,x,0,-2,-19,3,-2
C/C(N)=C(/C#N)C(=O)COC(=O)c1cc2c(s1)CCCC2,-5,0,1,x,-24,1
CCCCC(=O)N(Cc1ccc(F)cc1)C1CCS(=O)(=O)C1 (configuration not stated),0,0,x,87*,10,0
CCNC(=S)N1C2CCC1CC(NC(=O)Nc1ccc(C(=O)OCC)cc1)C2 (configuration not stated),4,1,2,5,-21*,-1
CCOC(=O)C1=C(CN2CCSCC2)NC(=O)NC1c1cccc([N+](=O)[O-])c1 (configuration not stated),-3,0,6,4,5,0
Cc1ccn2cc(-c3cccc(S(=O)(=O)N4CC(C)OC(C)C4)c3)nc2c1 (configuration not stated),-2,0,x,-7,-5,4
C[C@@H]1CCCCO[C@@H](CN(C)Cc2ccccc2)[C@@H](C)CN([C@H](C)CO)C(=O)c2cc(NS(C)(=O)=O)ccc2O1,x,x,0,-24,0,x
Cc1nc2c(C#N)c[nH]n2c(=O)c1Cc1ccccc1,x,0,x,15,-22*,-1
Cc1cc(C)c(NS(=O)(=O)c2ccccc2)c(C)n1,7,43*,0,x,5,x
CCc1nc2ccc(C(=O)NCCOc3ccc(OC)cc3)cn2c1N(C)Cc1ccc(N(C)C)cc1,x,0,0,-2,-23*,-2
CC(C)NC(=O)N(C)C[C@@H]1Oc2ncc(-c3cccc(F)c3)cc2C(=O)N([C@H](C)CO)C[C@@H]1C,5,x,0,11,0,-3
COc1cc(/C=C(/C(=O)c2cccs2)c2nc3ccccc3[nH]2)cc(OC)c1O,-2,x,x,120*,15,3
O=C(O)c1cccc(NC(=S)NC(=O)c2ccc(-c3ccccc3)cc2)c1,-5,0,x,x,3,-2
COc1ccccc1N(C1=NCCCS1)S(=O)(=O)c1ccc(C(C)(C)C)cc1,-5,0,5,-16,-16*,-1
